Here are results for 18 compounds from PubChem BioAssay.

Structures are written as SMILES. Values without a mark were called inactive. Records with an inconclusive call do not appear. Active and inactive are the calls of the source.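 How the source made its calls, unless noted: active means inhibition over a set limit, the all-compound mean plus 3 SD, in both replicate runs; inconclusive means over that limit in just one replicate run; inactive means at or under that limit in both runs.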

Experiment [1] is described as follows: S. cerevisiae growth inhibition in permissive medium (OD615), pilot counter-assay for S. cerevisiae lifespan shortening project, permissive growth control (AID 705;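 active means growth inhibition above 25% in both replicates, a cutoff set 3 SD above the mean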). The following applies: OD615, 24 h, at 10 µM, active compounds read high. A digest of the protocol:
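System: S. cerevisiae with engineered DeaD lifespan system. Medium: SC raffinose/galactose permissive medium. Doses: single compound dose of 10 µM, 0.25% DMSO final. Schedule: 24 h exposure, 30 °C. Measured by: OD615 turbidity read. Read-out: growth inhibition.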

Experiment [2] in a line: S. cerevisiae growth inhibition in restrictive medium, OD615, pilot screen, restrictive growth control, yeast lifespan reduction project (AID 706;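 active means growth inhibition above a set limit, 3 SD over mean compound inhibition, in both replicates, cut at about 43% in these data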). The following applies: OD615, 48 h, at 10 µM, active compounds read high. A digest of the protocol: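 Assay system – genetically modified Saccharomyces cerevisiae, DeaD replicative lifespan assay strain · Medium – CSMM-D glucose medium · Doses – 10 µM compound, 0.25% DMSO · Times – 4 h pre-incubation, 48 h exposure at 30 °C · Signal – optical density at 615 nm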

Experiment [3] in a line: doxorubicin toxicity protection in MRP-1 cells – H69AR cells, CellTiter-Glo, duplicate, MRP-1 activator project, pilot screen (AID 807;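 active means viability increase at or above a cutoff of the median across tested compounds plus 3 SD, cut at about 8.5% in these data, passing the limit was not always enough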;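 further: compound pretreatment 18-22 h then 72 h combined with doxorubicin; 0% = doxorubicin alone and 100% = vehicle without doxorubicin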). The following applies: H69AR viability with doxorubicin, CellTiter-Glo luminescence; at 10 µM; active compounds read high.
Experiment [4] in a line: viability of HCT116 without oncogenic beta-catenin – human colon tumor cells, pilot screen (AID 823;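 active means cell viability at or below a set limit in both duplicate runs, the limit being the all-compound median minus 4 SD, cut at about 23% in these data, passing the limit was not always enough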;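 further: 0% = wells killed by 20 µM Hyamine and 100% = untreated DMSO cell wells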). The settings on record: HCT116 beta-catenin knockout viability, CellTiter-Glo, 60 h; at 10 µM; active compounds read low. Background: ATP-based viability assays read luminescence as a measure of living cells.
Experiment [5] is described as follows: viability of PTEN-null HCT116 cells – cell-based, HCT116 clonal line, CellTiter-Glo, pilot screen (AID 824;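 active means viability at or below 27.92% in each of two runs, the all-compound median minus 4 SD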;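 further: 0% = 20 µM Hyamine control and 100% = vehicle cell control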). The settings on record: HCT116 PTEN-deleted viability, 60 h, at 10 µM, active compounds read low.
Experiment [6] can be described thus: RAM pathway blockade in budding yeast – dse1pr::URA3 reporter, 5-FOA selection, pilot screen (AID 869).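 Further: 0% = DMSO wells with no growth and 100% = 10 µM 1-NA-PP1 with full growth; RAM network block rescues cells from 5-FOA so hits raise OD615 growth.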 The following applies: S. cerevisiae dse1pr::URA3 5-FOA growth, OD615, 2 d; at 10 µM; active compounds read high; strain carries analog-sensitive mutant Cbk1 kinase.
The nature of experiment [7]: RAM signaling pathway blockade in yeast – S. cerevisiae, Pdr1DBD-CYC8 efflux-inhibited sensitized strain, primary screen (AID 1298;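 active means RAM network inhibition above 8.4% in each of two replicates, 3 SD over the compound average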;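 further: 0% = DMSO untreated cells without growth and 100% = 10 µM 1-NA-PP1 full growth; higher means more yeast growth rescued from 5-FOA killing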). The following applies: S. cerevisiae cbk1-as DSE1-URA3 strain, 5-FOA growth OD615, 2 d; at 50 µM; active compounds read high.

One may read the viability as a read-out of living cells in per cent, often relative to untreated cells. What is called inhibition is the relative decrease from the control value, in per cent. Turning to `Cn1c(C(=O)N2CCN(c3ccc(Cl)cc3)CC2)cc2c(=O)n(C)c3ccccc3c21`, the growth inhibition was -9.61% in experiment [1] and 2.92% in experiment [2]. Further, in experiment [3], the viability increase is -0.43%. In addition, the viability in experiment [4] is 93%; in experiment [5], 90.6%. For the same compound, in experiment [6], the inhibition was 2.57%. Also, the RAM network inhibition in experiment [7] is 2.59%.
As for `CCOC(=O)N1CCC(N2C(=O)c3ccccc3C2Nc2cc(OC)c(OC)c(OC)c2)CC1` (stereo unspecified), the growth inhibition in experiment [1] was 6.9%; in experiment [2], 8.61%. Besides, the viability increase in experiment [3] is -4.12%. Besides, the viability was 92.2% in experiment [4] and 79.2% in experiment [5]. Moreover, the inhibition in experiment [6] was 0.24%. In addition, the RAM network inhibition in experiment [7] is 0.78%.
In the case of `Cc1ccc2[nH]c(=O)c3cc(C(=O)N4CCN(C(=O)c5ccco5)CC4)sc3c2c1`, the growth inhibition was 5.33% in experiment [1] and 7.05% in experiment [2]. In addition, the viability increase in experiment [3] is -3.84%. Besides, the viability in experiment [4] was 99%; in experiment [5], 92.3%. The inhibition in experiment [6] was 1.16%. The RAM network inhibition in experiment [7] was 7.89%.
On to `CC/C(=C\C(=O)c1ccncc1)Nc1ccc(O)cc1`, for which the values for the growth inhibition in experiment [1] and in experiment [2] were -4.59% and 8.96%, respectively. In addition, the viability increase in experiment [3] was -3.41%. Further, the viability in experiment [4] is 92.8%; in experiment [5], 83.7%. In addition, the inhibition in experiment [6] was 1.58%. Moreover, the RAM network inhibition in experiment [7] was 2.31%.
Consider `CN1CCN(c2cc(=O)n(-c3ccc(Cl)cc3)c(=O)[nH]2)CC1`, for which the growth inhibition is -1.55% in experiment [1] and -1.23% in experiment [2]. The viability increase in experiment [3] was 0.27%. In addition, the viability in experiment [4] is 108%; in experiment [5] it was 102%. Also, the inhibition in experiment [6] is 0.42%. Further, the RAM network inhibition in experiment [7] was 2.42%.
Turning to `CN(C)S(=O)(=O)c1ccc(C(=O)Nc2ccc(F)cc2F)cc1`, the results for the growth inhibition in experiment [1] and in experiment [2] were -14.5% and 0.42%, respectively. Besides, the viability increase in experiment [3] is 1.08%. The figures for the viability in experiment [4] and in experiment [5] were 95.5% and 94.4%, respectively. Besides, the inhibition in experiment [6] is 0.29%. In addition, the RAM network inhibition in experiment [7] is 2.9%.
Consider `CC(Cc1c[nH]c2ccccc12)NC(=O)C1CCCNC1=O` (stereo unspecified), for which the growth inhibition is -5.75% in experiment [1] and 8.45% in experiment [2]. Also, the viability increase in experiment [3] was -0.46%. The viability in experiment [4] was 99.4%; in experiment [5], 103%. Also, the inhibition in experiment [6] is 1.27%. Moreover, the RAM network inhibition in experiment [7] was 0.66%.
As for `O=C(O)c1ccc(NS(=O)(=O)c2cc(Cl)ccc2Cl)cc1`, the results for the growth inhibition in experiment [1] and in experiment [2] were -13.7% and -25.1%, respectively. Also, the viability increase in experiment [3] was -2.13%. The values for the viability in experiment [4] and in experiment [5] were 97.8% and 95.3%, respectively. Moreover, the inhibition in experiment [6] was 1.72%. Besides, the RAM network inhibition in experiment [7] is 4.43%.
As to `CN(C)CCCNc1ncnc2c1cnn2-c1ccccc1`, the figures for the growth inhibition in experiment [1] and in experiment [2] were -5.54% and -5.82%, respectively. In experiment [3], the viability increase is 2.9%. The viability is 94.3% in experiment [4] and 106% in experiment [5]. Moreover, the inhibition in experiment [6] was 0.27%. The RAM network inhibition in experiment [7] was -0.77%.
On to `O=c1nc2n(c3sc4c(c13)CCC4)Cc1ccccc1-2`, for which the growth inhibition in experiment [1] was -15.5%; in experiment [2], -9.3%. Moreover, in experiment [3], the viability increase was -2.14%. Besides, the viability in experiment [4] is 94.2%; in experiment [5], 100%. The inhibition in experiment [6] is 1.48%. For the same compound, the RAM network inhibition in experiment [7] is 1.43%.
Consider `COc1ccc(OC)c(NC(=O)Cn2cnc3c(cnn3-c3ccccc3)c2=O)c1`, for which the growth inhibition is 3.69% in experiment [1] and 7.43% in experiment [2]. In addition, the viability increase in experiment [3] is -0.9%. The viability was 98% in experiment [4] and 94.2% in experiment [5]. Moreover, the inhibition in experiment [6] was 1.27%. Further, in experiment [7], the RAM network inhibition is 0.95%.
`Cc1ccc(S(=O)(=O)CCc2nc3ccccc3n2CCC#N)cc1`: the growth inhibition is 4.59% in experiment [1] and 0.82% in experiment [2]. In experiment [3], the viability increase is -7.34%. Moreover, the figures for the viability in experiment [4] and in experiment [5] were 23.5% (active) and 18.7% (active), respectively. Also, the inhibition in experiment [6] is 0.995%. For the same compound, in experiment [7], the RAM network inhibition is 0.01%.
Take `COc1ccc(CNC(=O)CCS(=O)(=O)c2cccc3nonc23)cc1`: the growth inhibition in experiment [1] was -4.22%; in experiment [2] it was -26.3%. Also, the viability increase in experiment [3] is -2.89%. Besides, the viability in experiment [4] is 95.8%; in experiment [5], 100%. For the same compound, the inhibition in experiment [6] is 1.94%. For the same compound, the RAM network inhibition in experiment [7] is 6.09%.
In the case of `Cc1occc1C(=O)NCc1cccs1`, the growth inhibition in experiment [1] was -6.07%; in experiment [2], -2.95%. In addition, the viability increase in experiment [3] is -1.27%. The viability in experiment [4] is 91%; in experiment [5], 95.9%. The inhibition in experiment [6] was 0.455%. Further, the RAM network inhibition in experiment [7] is -0.16%.
For `Cc1ccc(C2N(c3ccc(F)cc3)C(=O)C3CCCN32)cc1` (stereo unspecified), the growth inhibition in experiment [1] is -0.945%; in experiment [2], -4.53%. In addition, in experiment [3], the viability increase is -1.55%. Moreover, the viability was 89.4% in experiment [4] and 97.3% in experiment [5]. Besides, the inhibition in experiment [6] was 2.21%. Also, the RAM network inhibition in experiment [7] was 4.87%.
For `CC(NC(=O)C1CCC1)c1ccc2c(c1)OCO2` (stereo unspecified), the values for the growth inhibition in experiment [1] and in experiment [2] were -10% and -5.42%, respectively. In addition, in experiment [3], the viability increase was -2.08%. The viability in experiment [4] was 97.5%; in experiment [5], 91.7%. Besides, the inhibition in experiment [6] is 1.67%. Moreover, the RAM network inhibition in experiment [7] is 0.83%.
For the compound `CCCc1cc(=O)[nH]c(SCC(=O)NC2CCCCC2)n1`, the growth inhibition in experiment [1] is 2.37%; in experiment [2] it was 0.01%. In experiment [3], the viability increase was -1.41%. For the same compound, the results for the viability in experiment [4] and in experiment [5] were 89.5% and 94.8%, respectively. For the same compound, the inhibition in experiment [6] was 0.82%. The RAM network inhibition in experiment [7] was 0.46%.
In the case of `CCC1CCCCN1C(=O)CSc1nnc(-c2ccc(Cl)cc2)o1` (stereo unspecified), the growth inhibition is 0.365% in experiment [1] and -5.16% in experiment [2]. In experiment [3], the viability increase was 0.28%. The viability in experiment [4] was 87%; in experiment [5], 90.9%. Also, in experiment [6], the inhibition was 1.89%. In experiment [7], the RAM network inhibition is 5.69%.
